Test results taken from ChEMBL document CHEMBL1833898, “Dual pro-drugs of 2'-C-methyl guanosine monophosphate as potent and selective inhibitors of hepatitis C virus” (Bioorg Med Chem Lett, 2011).
pEC50: −log10 of the molar value. The source made the active and inactive calls. The calls are words filed in the database; no cut-off is given here.

Key:
Huh-7 = assay: Prodrug stability in human HuH7 cell lysates assessed as monophosphate formation at pH 7.6 after every 1 hr for 11 hrs by NMR assay; type: ADME, cell-based, Lysate; settings: huh-7, pH 7.6, 11 h
Summary of the method: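 HuH7 cell lysate (10^7 cells) in acetone-d6 and Trizma buffer pH 7.6 at 37 °C. 31P NMR taken every 1 h for 11 h. Monophosphate identified by a signal at the shift of an authentic monophosphate.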

[1] = Cytotoxicity against human HuH7 cells; type: cell-based, Huh-7
Hepatitis C virus [2] = assay: Antiviral activity against Hepatitis C virus subtype 1b replicon in human HuH7 cells after 48 hrs by subgenomic replicon assay; type: functional, organism-based, Hepacivirus hominis; settings: genotype 1b, Huh-7, 48 h
Hepatitis C virus [3] = assay: Antiviral activity against Hepatitis C virus subtype 1b replicon in by replicon assay in presence of adenosine deaminase inhibitor pentostatin; type: functional, organism-based; settings: Hepacivirus hominis; genotype 1b
Summary of the method: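 Genotype 1b replicon in HUH7 cells, 48 h compound exposure, run with and without the adenosine/adenylate deaminase inhibitor pentostatin.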

[4] = Prodrug conversion of the compound using UV spectroscopic analysis in presence of adenosine deaminase; type: ADME
Summary of the method: (§1)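 Nucleoside at 44 μM (1 ml, phosphate buffer pH 7.4) with 30 μL adenosine deaminase solution. UV spectra taken at 1 min intervals for 30 min. Conversion judged by the spectrum matching 2'-C-methylguanosine. Reaction followed up to 24 h.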

[5] = Prodrug conversion of the compound after 24 hrs using UV spectroscopic analysis in presence of adenosine deaminase; type: ADME; summary of the method: as §1
[6] = Stability of the compound assessed as half life by NMR analysis in presence of carboxypeptidase Y; type: ADME
Summary of the method: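 Incubation with carboxypeptidase Y in acetone-d6 and Trizma buffer pH 7.6. 31P NMR spectra taken every 7 min over 14 h to follow loss of starting material and intermediate formation.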

Structure (SMILES) | Drug metabolism (Huh-7) | CC50 [1] | pEC50 (Hepatitis C virus [2]) | Activity (Hepatitis C virus [3]) | EC90 (Hepatitis C virus [2]) | Drug metabolism [4] | Drug metabolism [5] | half-life [6]
CCOc1nc(N)nc2c1ncn2[C@@H]1O[C@H](COP(=O)(N[C@@H](C)C(=O)O[C@@H](C)c2ccccc2)Oc2cccc3ccccc23)[C@@H](O)[C@@]1(C)O (stereo not given in full) | Active | 12 µM | 7.07 | inactive | – | – | – | –
CCOc1nc(N)nc2c1ncn2[C@@H]1O[C@H](COP(=O)(N[C@@H](C)C(=O)OCC(C)(C)C)Oc2cccc3ccccc23)[C@@H](O)[C@@]1(C)O (stereo not given in full) | – | 10 µM | 8.10 | inactive | 32 nM | – | – | –
CNc1nc(N)nc2c1ncn2[C@@H]1O[C@H](COP(=O)(N[C@@H](C)C(=O)OCC(C)(C)C)Oc2cccc3ccccc23)[C@@H](O)[C@@]1(C)O (stereo not given in full) | – | 38 µM | 7.46 | inactive | 103 nM | – | – | –
COCCCOc1nc(N)nc2c1ncn2[C@@H]1O[C@H](COP(=O)(N[C@@H](C)C(=O)OCC(C)(C)C)Oc2cccc3ccccc23)[C@@H](O)[C@@]1(C)O (stereo not given in full) | – | 31 µM | 7.37 | inactive | 120 nM | – | – | –
COc1nc(N)nc2c1ncn2[C@@H]1O[C@H](CO)[C@@H](O)[C@@]1(C)O [BETA-2'-C-METHYL-6-O-METHYL GUANOSINE] | – | > 100 µM | 5.34 | – | – | – | – | –
C[C@@]1(O)[C@H](O)[C@@H](CO)O[C@H]1N1C=NC2C(=O)NC(N)=NC21 (stereo not given in full) | – | – | – | – | – | Active | – | –
C[C@@]1(O)[C@H](O)[C@@H](CO)O[C@H]1n1cnc2c(NCc3ccccc3)nc(N)nc21 | – | – | 4.52 | – | – | – | – | –
CSc1nc(N)nc2c1ncn2[C@@H]1O[C@H](COP(=O)(N[C@@H](C)C(=O)OCC(C)(C)C)Oc2cccc3ccccc23)[C@@H](O)[C@@]1(C)O (stereo not given in full) | – | 41 µM | 7.43 | inactive | 160 nM | – | – | –
CCOc1nc(N)nc2c1ncn2[C@@H]1O[C@H](COP(=O)(N[C@@H](C)C(=O)OCc2ccc(F)cc2F)Oc2cccc3ccccc23)[C@@H](O)[C@@]1(C)O (stereo not given in full) | – | 17 µM | 7.47 | inactive | – | – | – | –
C[C@@]1(O)[C@H](O)[C@@H](CO)O[C@H]1n1cnc2c(NCCc3ccccc3)nc(N)nc21 | – | > 100 µM | 4.62 | – | – | – | – | –
CCOc1nc(N)nc2c1ncn2[C@@H]1O[C@H](COP(=O)(N[C@@H](C)C(=O)OC2CCCCO2)Oc2cccc3ccccc23)[C@@H](O)[C@@]1(C)O (stereo not given in full) | – | 47 µM | 7.10 | inactive | – | – | – | –
C[C@H](NP(=O)(OC[C@H]1O[C@@H](n2cnc3c(NCc4ccccc4)nc(N)nc32)[C@](C)(O)[C@@H]1O)Oc1cccc2ccccc12)C(=O)OCC(C)(C)C (stereo not given in full) | – | 15 µM | 6.10 | inactive | 2700 nM | – | – | –
C[C@@]1(O)[C@H](O)[C@@H](CO)O[C@H]1n1cnc2c(Cl)nc(N)nc21 | – | > 100 µM | 5.07 | – | – | – | – | –
CSc1nc(N)nc2c1ncn2[C@@H]1O[C@H](CO)[C@@H](O)[C@@]1(C)O | – | > 100 µM | 4.96 | – | – | – | Not Active | –
C[C@H](NP(=O)(OC[C@H]1O[C@@H](n2cnc3c(NCCc4ccccc4)nc(N)nc32)[C@](C)(O)[C@@H]1O)Oc1cccc2ccccc12)C(=O)OCC(C)(C)C (stereo not given in full) | – | 42 µM | 6.57 | inactive | 1300 nM | – | – | –
CC(C)Oc1nc(N)nc2c1ncn2[C@@H]1O[C@H](COP(=O)(N[C@@H](C)C(=O)OCC(C)(C)C)Oc2cccc3ccccc23)[C@@H](O)[C@@]1(C)O (stereo not given in full) | – | 11 µM | 7.64 | inactive | 65 nM | – | – | –
COCCCOc1nc(N)nc2c1ncn2[C@@H]1O[C@H](CO)[C@@H](O)[C@@]1(C)O | – | > 100 µM | 4.92 | – | – | – | – | –
CCOc1nc(N)nc2c1ncn2[C@@H]1O[C@H](CO)[C@@H](O)[C@@]1(C)O | – | > 100 µM | 5.06 | – | – | Active | – | –
CCOc1nc(N)nc2c1ncn2[C@@H]1O[C@H](COP(=O)(N[C@@H](C)C(=O)OC(C)C)Oc2cccc3ccccc23)[C@@H](O)[C@@]1(C)O (stereo not given in full) | – | 40 µM | 6.85 | inactive | – | – | – | 240 min
CCOc1nc(N)nc2c1ncn2[C@@H]1O[C@H](COP(=O)(N[C@H](C(=O)OCC(C)(C)C)C(C)C)Oc2cccc3ccccc23)[C@@H](O)[C@@]1(C)O (stereo not given in full) | – | 24 µM | 6.77 | inactive | – | – | – | –
CC(C)Oc1nc(N)nc2c1ncn2[C@@H]1O[C@H](CO)[C@@H](O)[C@@]1(C)O | – | > 100 µM | 5.03 | – | – | – | – | –
COc1nc(N)nc2c1ncn2[C@@H]1O[C@H](COP(=O)(N[C@@H](C)C(=O)OCC(C)(C)C)Oc2cccc3ccccc23)[C@@H](O)[C@@]1(C)O (stereo not given in full) [BMS-986094] | – | – | – | inactive | 38 nM | – | – | –
CNc1nc(N)nc2c1ncn2[C@@H]1O[C@H](CO)[C@@H](O)[C@@]1(C)O | – | > 100 µM | 4.89 | – | – | – | Not Active | –
C[C@H](NP(=O)(OC[C@H]1O[C@@H](n2cnc3c(Cl)nc(N)nc32)[C@](C)(O)[C@@H]1O)Oc1cccc2ccccc12)C(=O)OCC(C)(C)C (stereo not given in full) | – | 16 µM | 7.92 | inactive | 28 nM | – | – | –
CCOc1nc(N)nc2c1ncn2[C@@H]1O[C@H](COP(=O)(N[C@@H](C)C(=O)OCc2ccccc2)Oc2cccc3ccccc23)[C@@H](O)[C@@]1(C)O (stereo not given in full) | – | 11 µM | 7.40 | inactive | – | – | – | –
